Consider 1 molecule from article PMC6347715 (Proceedings of the National Academy of Sciences of the …, 2019).

For data set [1], the system named is Wolbachia pipientis (wAlbB) in C6/36 cells. Put plainly: Anti-Wolbachia cell-based assay. The following applies: C6/36, read-out: EC50 anti-Wolbachia, cell assay.
Data set [2] deals with Wolbachia within B. malayi mf. Put plainly: B. malayi microfilaria time-kill assay. Format: cell-based, Brugia malayi. Conditions: drug concentration 10 times EC50; exposures 1, 2, 6 d. The gist of the method:
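This is a time-kill variant of the 6-d B. malayi mf assay: 8,000 mf per well in supplemented RPMI at 37 °C, 5% CO2. Drug was removed by a wash step on the indicated exposure day. Wolbachia was then quantified by wsp/gst qPCR, with five replicates per time point per treatment. Results come from one experiment.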

A short description of data set [3]: Aqueous solubility in pH 7.4 PBS buffer. Format: physicochemical.
A short description of data set [4]: Solubility in fasted state-simulated intestinal fluid. Format: physicochemical.
Data set [5] is described as follows: pKa. It is filed as physicochemical.
Data set [6] is described as follows: Permeability in LLC-PK1 cell assay. It is filed as in vitro ADME. Conditions: pig.
For data set [7], the target named is P-gp (Homo sapiens, UniProt P08183). Put plainly: P-gp-mediated efflux. It is filed as in vitro ADME. Conditions: not told.
Data set [8] deals with CYP2C9 (Homo sapiens, UniProt P11712). Put plainly: CYP2C9 inhibition. Format: in vitro ADME.
Data set [9] deals with CYP3A4. Put plainly: CYP3A4 induction. Conditions: human. It is filed as in vitro ADME.
Data set [10] deals with CYP1A, CYP2C9, CYP2C19, CYP2D6, CYP3A. Put plainly: Time-dependent inhibition of five major human CYP450 isoforms. It is filed as in vitro ADME.
The nature of data set [11]: Mouse PK in BALB/c mice. The following applies: in vivo.
For data set [12], the system named is Wolbachia within female B. malayi adult parasites. Put plainly: Adult B. malayi SCID mouse model: Wolbachia load. It is filed as in vivo, Brugia malayi. Conditions: 100 mg/kg, 7 d orally.
For data set [13], the system named is B. malayi. Put plainly: Adult B. malayi SCID mouse model: parasitology readout. It is filed as in vivo, Brugia malayi. The following applies: over the 6 wk of observation post treatment.
In data set [14] the test system is Wolbachia in female adult L. sigmodontis. Put plainly: L. sigmodontis gerbil model: Wolbachia load. It is filed as in vivo, Litomosoides sigmodontis. The following applies: 18 wk post treatment. The gist of the method:
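Female gerbils aged 6–8 wk were infected by exposure to Ornithonyssus bacoti mites carrying L. sigmodontis L3. Treatment started 13 wk after infection, with animals randomised into groups of n = 5–9. Test compound in PEG300/propylene glycol/water (55/25/20) was given by oral gavage at 2.5 mL/kg. At necropsy 18 wk after treatment start, worms were recovered from the serous cavities. Wolbachia was measured by ftsZ qPCR in 5–20 individual female worms. Groups were compared with untreated controls by Kruskal–Wallis with Dunn's test.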

The test system of data set [15] is L. sigmodontis. Put plainly: L. sigmodontis gerbil model: parasitology readout. Format: in vivo, Litomosoides sigmodontis. Summed up: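 Gerbils were infected with L. sigmodontis via mites and given oral treatment from 13 wk post infection. Starting at 12 wk post infection, 10 µL of saphenous-vein blood was taken every two weeks and diluted in 300 µL Hinkelmann solution. Samples were centrifuged at 400 × g for 5 min, and the pellet was resuspended in 1 mL. Total mf were counted microscopically in a Sedgewick Rafter chamber, with follow-up to 18 wk after treatment start.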

Data set [16] can be described thus: Ames test. A general note: The Ames test detects mutagens through reverse mutation in bacteria.

Each structure is given as a SMILES string. In brackets after ≈: the same amount, converted by molar mass. Some results are limits rather than exact numbers.

CYP2C9, sequence (P11712 whole entry): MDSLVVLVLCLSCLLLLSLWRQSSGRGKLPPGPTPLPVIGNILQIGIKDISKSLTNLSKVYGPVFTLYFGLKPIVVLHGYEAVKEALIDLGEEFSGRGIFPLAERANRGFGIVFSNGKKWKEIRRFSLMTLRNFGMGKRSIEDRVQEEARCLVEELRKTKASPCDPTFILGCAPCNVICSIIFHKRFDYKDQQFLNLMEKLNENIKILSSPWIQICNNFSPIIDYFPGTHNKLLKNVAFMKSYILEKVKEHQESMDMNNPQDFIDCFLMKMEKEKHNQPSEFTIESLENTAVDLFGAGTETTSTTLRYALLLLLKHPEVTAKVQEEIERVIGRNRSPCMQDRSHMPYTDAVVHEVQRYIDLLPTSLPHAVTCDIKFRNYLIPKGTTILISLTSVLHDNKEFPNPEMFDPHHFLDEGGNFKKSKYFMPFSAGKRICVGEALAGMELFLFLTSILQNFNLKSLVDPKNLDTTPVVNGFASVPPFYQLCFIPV
P-gp, sequence (P08183 whole entry): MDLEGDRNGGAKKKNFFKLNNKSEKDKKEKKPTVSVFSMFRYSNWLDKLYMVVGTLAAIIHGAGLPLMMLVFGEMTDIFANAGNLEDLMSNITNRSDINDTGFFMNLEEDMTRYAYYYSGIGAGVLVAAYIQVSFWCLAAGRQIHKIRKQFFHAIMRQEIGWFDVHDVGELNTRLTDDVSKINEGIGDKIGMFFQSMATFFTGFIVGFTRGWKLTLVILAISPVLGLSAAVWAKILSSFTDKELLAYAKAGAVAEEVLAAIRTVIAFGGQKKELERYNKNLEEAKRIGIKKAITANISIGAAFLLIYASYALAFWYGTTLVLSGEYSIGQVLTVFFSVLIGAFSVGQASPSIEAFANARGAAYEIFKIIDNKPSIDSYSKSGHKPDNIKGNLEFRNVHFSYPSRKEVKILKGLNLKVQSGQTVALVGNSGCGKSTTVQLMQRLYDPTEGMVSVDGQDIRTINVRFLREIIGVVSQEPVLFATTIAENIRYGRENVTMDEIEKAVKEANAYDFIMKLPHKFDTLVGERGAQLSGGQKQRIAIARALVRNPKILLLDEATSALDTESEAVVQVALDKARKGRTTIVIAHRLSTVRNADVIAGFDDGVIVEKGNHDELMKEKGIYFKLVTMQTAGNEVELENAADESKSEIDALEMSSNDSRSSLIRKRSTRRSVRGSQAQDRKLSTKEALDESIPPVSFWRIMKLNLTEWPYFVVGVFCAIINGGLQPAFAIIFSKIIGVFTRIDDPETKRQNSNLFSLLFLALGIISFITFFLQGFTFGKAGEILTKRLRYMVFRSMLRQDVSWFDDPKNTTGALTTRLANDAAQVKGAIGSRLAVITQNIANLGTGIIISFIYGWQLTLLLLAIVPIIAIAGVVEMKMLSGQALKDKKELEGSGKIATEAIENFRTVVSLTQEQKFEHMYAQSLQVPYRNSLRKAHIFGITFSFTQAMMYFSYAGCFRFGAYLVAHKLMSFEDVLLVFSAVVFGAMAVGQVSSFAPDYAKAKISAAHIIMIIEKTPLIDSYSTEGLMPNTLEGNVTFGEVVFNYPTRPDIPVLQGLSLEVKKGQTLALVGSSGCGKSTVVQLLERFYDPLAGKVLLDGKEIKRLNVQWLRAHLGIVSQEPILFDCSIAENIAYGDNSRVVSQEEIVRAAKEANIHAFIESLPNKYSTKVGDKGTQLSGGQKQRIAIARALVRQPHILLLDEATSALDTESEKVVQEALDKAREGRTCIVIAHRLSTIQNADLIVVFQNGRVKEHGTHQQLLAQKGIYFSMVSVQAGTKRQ

In the case of `C[C@H]1COCCN1c1nc(NCc2cccnc2C(F)(F)F)c2cccnc2n1` [AWZ1066S, (S)-2-(3-methylmorpholino)-N-((2-(trifluoromethyl)pyridin-3-yl)methyl)pyrido[2,3-d]pyrimidin-4-amine], in [1], the EC50 came to 2.5 ± 0.4 nM. Besides, the “drug exposure needed for maximum reduction of Wolbachia” value in data set [2] is 1 days. For the same molecule, the values for the solubility in data set [3] and in data set [4] were 238 µM (≈ 96.2 µg/mL) and 560 µg/mL (≈ 1380 µM), respectively. The molecule further had a pKa in data set [5] of 5.6. In [6], this molecule showed a Papp of 7.4 ×10⁻⁶ cm/s. The efflux ratio in data set [7] is 7.8. The values for the IC50 in data set [8] and in data set [9] were 9.7 µM and 37 µM, respectively. For the same molecule, the time-dependent inhibition entry in data set [10] was “does not show any time-dependent inhibition”. In [11] (BALB/c SCID, po), this molecule yielded a bioavailability of 54 to 91%. Also, in data set [11] (iv, 5 mg/kg, total clearance, dosed intravenously), the clearance is 7.83 mL/min/kg. The “Wolbachia reduction compared with the vehicle group” value in [12] came out at 98%. In addition, in data set [13], the “mice in which release of mf was completely prevented” value is recorded as 9/10. Moreover, the “Wolbachia load reduction compared with control untreated animals” value in data set [14] (50 mg/kg orally twice daily 7 d) and in data set [14] (100 mg/kg orally twice daily 7 d) was above 99% in each case. Also, the “time from which peripheral blood microfilaremia began to decline” value in data set [15] (7-d treatment) came out at 6 wk post treatment. For the same molecule, the “time from which amicrofilaremia was evident” value in [15] (7-d treatment groups, sustained until 18 wk) was 14 wk post treatment. For the same molecule, the Ames test result in data set [16] is recorded as “negative”.

As usually defined, the EC50 is the concentration at which the effect is half-maximal. Broadly, the solubility is how much of the substance goes into solution per volume. A higher solubility goes with a readily soluble substance. One may read the pKa as the pH at which an ionisable group is half protonated. For orientation: Papp means a coefficient for how fast a substance crosses the barrier. Broadly, the efflux ratio is a quotient of directional permeabilities that is used to spot active efflux. As a reminder, the IC50 is the concentration that gives 50% inhibition. A lower IC50 goes with greater potency in that assay. What is called bioavailability is dose-corrected exposure relative to a reference, in per cent. Low readings indicate poor availability, high ones good availability. As usually defined, the clearance is the rate of elimination divided by the concentration. A low value points to a low capacity for elimination.
